# Active and inactive are the calls of the source. The rule behind the calls is not given here.
# Assays:
# [1] = Cytotoxicity against human CEM-SS cells by MTT assay; assay type: cell-based
# Method in brief: (§1)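 Uninfected cells grown at 37 °C, 5% CO2, in RPMI 1640 with 10% FCS, penicillin, streptomycin and glutamine, were incubated with a range of compound concentrations (up to 200 μM), run alongside the 5-day antiviral assay. Viability was read as MTT reduction to formazan by OD at 540 nm. CC50 was taken from a median effect plot of the dose-effect data.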
# [2] = Cytotoxicity against human MT4 cells by MTT assay; assay type: cell-based; method in brief: as §1
# [3] = system: Human immunodeficiency virus 1; test: Antiviral activity against HIV1 LAI in human CEM-SS cells assessed as RT activity after 8 serial passages with uninfected cells by serial passage experiment; assay type: functional, organism-based
# Method in brief: (§2)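 HIV-1 LAI at multiplicity 0.01 added to 2.5×10^5 CEM-SS cells in RPMI, 4 h at 37 °C. Cells washed twice in PBS, resuspended in 1 mL medium with or without analogue at 200 μM (100 μM where cytotoxicity required). Every 4 days an equal supernatant volume went to fresh CEM-SS cells, for eight cycles. RT activity in supernatants read at each passage.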
# [4] = system: Human immunodeficiency virus 1; test: Antiviral activity against HIV1 LAI in human CEM-SS cells assessed as RT activity after 5 days by single passage assay; assay type: functional, organism-based; settings: Human immunodeficiency virus 1, LAI, 120 h
# Method in brief: (§3)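 CEM-SS cells kept in RPMI 1640 with 10% FCS, penicillin, streptomycin and glutamine at 37 °C, 5% CO2. Infected with HIV-1 LAI at 20 TCID50, 30 min adsorption, washed, resuspended at 10^5 cells/mL with serial compound dilutions. After 5 days, RT activity in the medium was measured. IC50 came from a median-effect plot. AZT was the positive control. Run twice.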
# [5] = system: Human immunodeficiency virus 1; test: Antiviral activity against HIV1 3B in human MT4 cells assessed as RT activity after 5 days by single passage assay; assay type: functional, organism-based; settings: Human immunodeficiency virus 1, 3B, MT4, 120 h
# Method in brief: as §3, with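 “MT-4” for “CEM-SS”, “IIIB” for “LAI”, “5” for “20”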
# [6] = system: Human immunodeficiency virus 1; test: Antiviral activity against HIV1 LAI in human CEM-SS cells assessed as RT activity after 4 serial passages with uninfected cells by serial passage experiment; assay type: functional, organism-based; method in brief: as §2
# [7] = system: Human immunodeficiency virus 1; test: Antiviral activity against HIV1 LAI in human CEM-SS cells assessed as RT activity after 4 to 8 serial passages with uninfected cells by serial passage experiment; assay type: functional, organism-based; method in brief: as §2
# [8] = system: Human immunodeficiency virus 1; test: Induction of mutation in HIV1 LAI in human CEM-SS cells after 7 passages with uninfected cells; assay type: functional, organism-based
SMILES,CC50 [1] [µM],CC50 [2] [µM],Activity [3],IC50 [4] [µM],IC50 [5] [µM],Activity [6],Activity [7],Activity [8]
NC(=O)Cc1cn([C@H]2C[C@H](O)[C@@H](CO)O2)c(=O)[nH]c1=O,> 200,> 200,Active,> 200,> 200,inactive,Active,inactive
Nc1nc(=O)n([C@H]2C[C@H](O)[C@@H](CO)O2)cc1CO,> 200,> 200,–,24,> 200,inactive,Active,–
NC(=O)Cc1cn([C@H]2C[C@H](O)[C@@H](CO)O2)c(=O)nc1N,> 200,> 200,–,> 200,> 200,–,–,–
NC(=O)c1cn([C@H]2C[C@H](O)[C@@H](CO)O2)c(=O)[nH]c1=O,> 200,> 200,–,> 200,> 200,inactive,Active,inactive
Cc1cn([C@H]2C[C@H](N=[N+]=[N-])[C@@H](CO)O2)c(=O)[nH]c1=O [ZIDOVUDINE],> 1,> 1,–,–,0.018,–,–,–
NC(=O)Cn1c(=O)ccn([C@H]2C[C@H](O)[C@@H](CO)O2)c1=O,> 200,> 200,–,> 200,> 200,–,–,–
NC(=O)c1cn([C@H]2C[C@H](O)[C@@H](CO)O2)c(=O)nc1N,> 200,> 200,–,> 200,> 200,–,–,–
O=c1[nH]c(=O)n([C@H]2C[C@H](O)[C@@H](CO)O2)cc1CO,120,130,Active,30,> 130,inactive,Active,–
O=c1[nH]c(=O)n([C@H]2C[C@H](O)[C@@H](CO)O2)cc1O,> 200,> 200,–,> 200,> 200,–,–,–
